# Test results taken from ChEMBL document CHEMBL5724801, “EUbOPEN Chemogenomics Library - Multiplex” (2024).
# “And” between values parts separate entries of the source, which are not always exact repeats. Identical values can stand only once.
# Test system: HEK-293T
# Experiment: Multiplex assay against HEK293T
# Type: toxicity, cell-based
# Conditions: human
# Outline: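 Live cells carried four stains from seeding: Hoechst33342, BioTracker Green Microtubule Cytoskeleton Dye, MitoTracker Red and Annexin V Alexa Fluor 680. They were imaged on a CQ1 microscope at 37°C and 5% CO2 after compound addition. Using CellPathfinder machine-learning gating, cells were split into Hoechst high-intensity objects or normal cells, normal cells into healthy, pyknosed or fragmented nuclei, and pyknosed cells into mitotic or apoptotic; tubulin, mitochondrial-mass and membrane-permeability phenotypes are per cents of healthy-nucleus cells.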
# [1] = 12 h, 1 µM, compound concentration 1 uM
# [2] = 12 h, 10 µM, compound concentration 10 uM
# [3] = 24 h, 1 µM, compound concentration 1 uM
# [4] = 24 h, 10 µM, compound concentration 10 uM
# [5] = 48 h, 1 µM, compound concentration 1 uM
# [6] = 48 h, 10 µM, compound concentration 10 uM
smiles,measurement,setting,value
CC(N)C1CCC(C(=O)Nc2ccncc2)CC1 (stereo not given),Population Apoptotic (%),[1],7.48% and 4.2%
same,Population Fragmented Nuclei (%),[1],1.19% and 1.23%
same,Population Healthy Nuclei (%),[1],63.72% and 25.31%
same,Population Hoechst High Intensity Objects (%),[1],0.48% and 0%
same,Population Membrane Permeable-Phenotype (%),[1],0%
same,Population Mitotic Cells (%),[1],92.52% and 95.8%
same,Population Normal (%),[1],99.52% and 100%
same,Population Pyknosed Nuclei (%),[1],35.08% and 73.46%
same,Total Cell Count,[1],421 and 162
same,Population Fragmented Nuclei (%),[2],1.2% and 1.9%
same,Population Healthy Nuclei (%),[2],60.28% and 29.75%
same,Population Hoechst High Intensity Objects (%),[2],0%
same,Population Membrane Permeable-Phenotype (%),[2],0.99% and 4.26%
same,Population Mitochondria Different-Phenotype (%),[2],27.81% and 17.02%
same,Population Mitotic Cells (%),[2],96.37% and 83.33%
same,Population Normal (%),[2],100%
same,Population Pyknosed Nuclei (%),[2],38.52% and 68.35%
same,Population Apoptotic (%),[3],2.15% and 8.97%
same,Population Fragmented Nuclei (%),[3],1.77% and 1.69%
same,Population Healthy Nuclei (%),[3],83.28% and 54.49%
same,Population Hoechst High Intensity Objects (%),[3],0.16% and 1.11%
same,Population Membrane Permeable-Phenotype (%),[3],0.97% and 3.09%
same,Population Mitochondria Different-Phenotype (%),[3],6.76% and 5.15%
same,Population Mitotic Cells (%),[3],97.85% and 91.03%
same,Population Normal (%),[3],99.84% and 98.89%
same,Population Pyknosed Nuclei (%),[3],14.95% and 43.82%
same,Population Tubulin-Different-Phenotype (%),[3],6.56% and 4.12%
same,Population Apoptotic (%),[4],4.95% and 13.95%
same,Population Fragmented Nuclei (%),[4],1.78% and 1.58%
same,Population Healthy Nuclei (%),[4],73.29% and 53.16%
same,Population Hoechst High Intensity Objects (%),[4],0% and 0.52%
same,Population Membrane Permeable-Phenotype (%),[4],0.19% and 2.97%
same,Population Mitochondria Different-Phenotype (%),[4],6.17% and 6.93%
same,Population Mitotic Cells (%),[4],95.05% and 86.05%
same,Population Normal (%),[4],100% and 99.48%
same,Population Pyknosed Nuclei (%),[4],24.93% and 45.26%
same,Population Tubulin-Different-Phenotype (%),[4],3.36% and 1.98%
same,Population Apoptotic (%),[5],7.52% and 3.77%
same,Population Fragmented Nuclei (%),[5],2.72% and 1.86%
same,Population Healthy Nuclei (%),[5],86.94% and 78.44%
same,Population Hoechst High Intensity Objects (%),[5],0% and 0.74%
same,Population Membrane Permeable-Phenotype (%),[5],3.76% and 2.84%
same,Population Mitochondria Different-Phenotype (%),[5],10.11% and 9.95%
same,Population Mitotic Cells (%),[5],92.48% and 96.23%
same,Population Normal (%),[5],100% and 99.26%
same,Population Pyknosed Nuclei (%),[5],10.34% and 19.7%
same,Population Fragmented Nuclei (%),[6],1.32% and 1.83%
same,Population Healthy Nuclei (%),[6],88.05% and 71.1%
same,Population Hoechst High Intensity Objects (%),[6],0% and 0.91%
same,Population Membrane Permeable-Phenotype (%),[6],2.25% and 0.65%
same,Population Mitochondria Different-Phenotype (%),[6],9.07% and 6.45%
same,Population Mitotic Cells (%),[6],96.89% and 81.36%
same,Population Normal (%),[6],100% and 99.09%
same,Population Pyknosed Nuclei (%),[6],10.63% and 27.06%
same,Population Tubulin-Different-Phenotype (%),[6],0.3% and 9.68%
"CCCn1c(=O)c2[nH]c(C3CCCC3)nc2n(CCC)c1=O [1,3-DIPROPYL-8-CYCLOPENTYLXANTHINE [DPCPX]]",Population Apoptotic (%),[1],35% and 54%
same,Population Fragmented Nuclei (%),[1],7% and 3%
same,Population Healthy Nuclei (%),[1],79% and 81%
same,Population Hoechst High Intensity Objects (%),[1],6% and 3%
same,Population Membrane Permeable-Phenotype (%),[1],0%
same,Population Mitochondria Different-Phenotype (%),[1],44% and 52%
same,Population Mitotic Cells (%),[1],64% and 45%
same,Population Normal (%),[1],93% and 96%
same,Population Pyknosed Nuclei (%),[1],12% and 14%
same,Population Tubulin-Different-Phenotype (%),[1],32% and 15%
same,Total Cell Count,[1],443 and 361
same,Population Apoptotic (%),[2],60% and 54%
same,Population Fragmented Nuclei (%),[2],12% and 7%
same,Population Healthy Nuclei (%),[2],68% and 75%
same,Population Membrane Permeable-Phenotype (%),[2],0%
same,Population Mitochondria Different-Phenotype (%),[2],58% and 68%
same,Population Mitotic Cells (%),[2],39% and 45%
same,Population Normal (%),[2],94% and 81%
same,Population Pyknosed Nuclei (%),[2],19% and 16%
same,Population Tubulin-Different-Phenotype (%),[2],51% and 45%
same,Total Cell Count,[2],295 and 337
same,Population Apoptotic (%),[3],26% and 28%
same,Population Fragmented Nuclei (%),[3],8% and 7%
same,Population Healthy Nuclei (%),[3],78% and 82%
same,Population Hoechst High Intensity Objects (%),[3],4% and 3%
same,Population Membrane Permeable-Phenotype (%),[3],1% and 0%
same,Population Mitochondria Different-Phenotype (%),[3],25% and 45%
same,Population Mitotic Cells (%),[3],73% and 71%
same,Population Normal (%),[3],95% and 96%
same,Population Pyknosed Nuclei (%),[3],13% and 10%
same,Population Tubulin-Different-Phenotype (%),[3],20% and 19%
same,Total Cell Count,[3],610 and 403
same,Population Apoptotic (%),[4],50% and 41%
same,Population Fragmented Nuclei (%),[4],8% and 7%
same,Population Healthy Nuclei (%),[4],76% and 79%
same,Population Membrane Permeable-Phenotype (%),[4],0%
same,Population Mitochondria Different-Phenotype (%),[4],43% and 55%
same,Population Mitotic Cells (%),[4],50% and 58%
same,Population Normal (%),[4],95% and 84%
same,Population Pyknosed Nuclei (%),[4],14% and 13%
same,Population Tubulin-Different-Phenotype (%),[4],40% and 31%
same,Total Cell Count,[4],379 and 411
same,Population Apoptotic (%),[5],33% and 39%
same,Population Fragmented Nuclei (%),[5],11% and 14%
same,Population Healthy Nuclei (%),[5],81% and 80%
same,Population Hoechst High Intensity Objects (%),[5],1% and 3%
same,Population Membrane Permeable-Phenotype (%),[5],1% and 0%
same,Population Mitochondria Different-Phenotype (%),[5],17% and 22%
same,Population Mitotic Cells (%),[5],66% and 60%
same,Population Normal (%),[5],98% and 96%
same,Population Pyknosed Nuclei (%),[5],7% and 5%
same,Population Tubulin-Different-Phenotype (%),[5],17% and 13%
same,Total Cell Count,[5],957 and 593
same,Population Apoptotic (%),[6],29% and 45%
same,Population Fragmented Nuclei (%),[6],14%
same,Population Healthy Nuclei (%),[6],76% and 75%
same,Population Hoechst High Intensity Objects (%),[6],3% and 7%
same,Population Membrane Permeable-Phenotype (%),[6],1% and 0%
same,Population Mitochondria Different-Phenotype (%),[6],37% and 36%
same,Population Mitotic Cells (%),[6],70% and 54%
same,Population Normal (%),[6],96% and 92%
same,Population Pyknosed Nuclei (%),[6],8% and 10%
same,Population Tubulin-Different-Phenotype (%),[6],30% and 23%
same,Total Cell Count,[6],511 and 516
O=c1nc2[nH]c3ccccc3nc-2c(=O)[nH]1 [ALLOXAZINE],Population Apoptotic (%),[1],27% and 44%
same,Population Fragmented Nuclei (%),[1],8% and 4%
same,Population Healthy Nuclei (%),[1],77% and 79%
same,Population Hoechst High Intensity Objects (%),[1],8% and 7%
same,Population Membrane Permeable-Phenotype (%),[1],0%
same,Population Mitochondria Different-Phenotype (%),[1],44% and 66%
same,Population Mitotic Cells (%),[1],72% and 55%
same,Population Normal (%),[1],91% and 92%
same,Population Pyknosed Nuclei (%),[1],13% and 15%
same,Population Tubulin-Different-Phenotype (%),[1],33% and 25%
same,Total Cell Count,[1],377 and 345
same,Population Apoptotic (%),[2],40% and 60%
same,Population Fragmented Nuclei (%),[2],10% and 8%
same,Population Healthy Nuclei (%),[2],71% and 70%
same,Population Hoechst High Intensity Objects (%),[2],5% and 15%
same,Population Membrane Permeable-Phenotype (%),[2],0%
same,Population Mitochondria Different-Phenotype (%),[2],53% and 67%
same,Population Mitotic Cells (%),[2],59% and 40%
same,Population Normal (%),[2],94% and 84%
same,Population Pyknosed Nuclei (%),[2],18% and 20%
same,Population Tubulin-Different-Phenotype (%),[2],31% and 20%
same,Total Cell Count,[2],362 and 323
same,Population Apoptotic (%),[3],22% and 33%
same,Population Fragmented Nuclei (%),[3],10% and 7%
same,Population Healthy Nuclei (%),[3],76% and 83%
same,Population Hoechst High Intensity Objects (%),[3],4% and 7%
same,Population Membrane Permeable-Phenotype (%),[3],0%
same,Population Mitochondria Different-Phenotype (%),[3],24% and 41%
same,Population Mitotic Cells (%),[3],77% and 66%
same,Population Normal (%),[3],95% and 92%
same,Population Pyknosed Nuclei (%),[3],12% and 8%
same,Population Tubulin-Different-Phenotype (%),[3],19% and 12%
same,Total Cell Count,[3],504 and 391
same,Population Apoptotic (%),[4],27% and 50%
same,Population Fragmented Nuclei (%),[4],9%
same,Population Healthy Nuclei (%),[4],77% and 72%
same,Population Hoechst High Intensity Objects (%),[4],6% and 15%
same,Population Membrane Permeable-Phenotype (%),[4],0%
same,Population Mitochondria Different-Phenotype (%),[4],34% and 48%
same,Population Mitotic Cells (%),[4],72% and 50%
same,Population Normal (%),[4],93% and 84%
same,Population Pyknosed Nuclei (%),[4],12% and 17%
same,Population Tubulin-Different-Phenotype (%),[4],21% and 16%
same,Total Cell Count,[4],491 and 371
same,Population Apoptotic (%),[5],32% and 27%
same,Population Fragmented Nuclei (%),[5],14% and 11%
same,Population Healthy Nuclei (%),[5],77% and 82%
same,Population Hoechst High Intensity Objects (%),[5],3% and 4%
same,Population Membrane Permeable-Phenotype (%),[5],1% and 0%
same,Population Mitochondria Different-Phenotype (%),[5],18% and 26%
same,Population Mitotic Cells (%),[5],67% and 72%
same,Population Normal (%),[5],96% and 95%
same,Population Pyknosed Nuclei (%),[5],8% and 6%
same,Population Tubulin-Different-Phenotype (%),[5],13% and 12%
same,Total Cell Count,[5],773 and 636
same,Population Apoptotic (%),[6],29% and 48%
same,Population Fragmented Nuclei (%),[6],15% and 14%
same,Population Healthy Nuclei (%),[6],76% and 78%
same,Population Hoechst High Intensity Objects (%),[6],3% and 4%
same,Population Membrane Permeable-Phenotype (%),[6],0%
same,Population Mitochondria Different-Phenotype (%),[6],17% and 28%
same,Population Mitotic Cells (%),[6],70% and 51%
same,Population Normal (%),[6],96% and 95%
same,Population Pyknosed Nuclei (%),[6],7% and 6%
same,Population Tubulin-Different-Phenotype (%),[6],11% and 14%
same,Total Cell Count,[6],700 and 531
